Assay results published in article PMC6465157 (Chemical research in toxicology, 2019).
Like-named read-outs stand apart in the source and are kept apart here.

Columns and labels:
[1] = test system: mice; test: Daily animal welfare-assessments of exposed mice; format: in vivo; details: 6.63 mg/kg body weight in corn oil by oral gavage, up to 48 h
In short: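 Male and female mice (8 weeks ± 2 days) with liver-specific cpr deletion and congenic wild-type mice were housed at 22 ± 2 °C on a 12 h light-dark cycle with diet and water ad libitum. They were randomised to a single gavage of test compound (6.63 mg/kg; 18.4 µmol/kg) in corn oil (10 mL/kg) or to corn oil alone. Lab personnel assessed welfare daily.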

[2] = format: in vivo, mice
In short: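 Whole blood was taken 1 to 48 h after a single oral gavage (6.63 mg/kg in corn oil). Hydroxylated metabolites were methylated, and all analytes were run by GC with 63Ni-µECD on an SPB-1 column (60 m × 250 µm × 0.25 µm). The oven ran from 100 °C to 280 °C; injector was 280 °C, detector 300 °C, helium 1.0 mL/min. A PCB congener internal standard served as volume corrector.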

[3] = prior study, 30 mg/kg body weight, cited from earlier work
[4] = format: in vivo, mice; remark: listed apart in the source
In short: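 Blood extracts were dried under nitrogen. Headspace was sampled by SPME with a 100 µm PDMS fiber for 60 min at 60 °C, then desorbed in the injector for 5 min. Atropisomers were separated by GC-µECD with injector and detector at 250 °C and helium at 3.0 mL/min. The parent was measured on Chirasil-Dex at all time points from 1 to 48 h. Hydroxylated metabolites were measured at 5 h only, on Chirasil-Dex or CycloSil-B columns. Enantiomeric fractions were reported, n = 3–6.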

[5] = 5 h time point, all four exposure groups (M-KO, M-WT, F-KO, F-WT)
[6] = 5 h time point, all exposure groups

Structure (SMILES): Clc1ccc(Cl)c(-c2c(Cl)ccc(Cl)c2Cl)c1Cl [PCB 136, 2,2’,3,3’,6,6’-hexachlorobiphenyl]
- Adverse outcomes in daily animal welfare-assessments [1]: no adverse outcomes were observed
- Detection in whole blood ([2]; all time points investigated (1 to 48 h), oral racemic PCB 136 6.63 mg/kg): detected
- Enantiomeric fraction (EF) of PCB 136 ([3]; F-WT mice): 0.63 ± 0.06
- Enantiomeric fraction (EF) of PCB 136 ([3]; M-WT mice (so in the source)): 0.66 ± 0.03

Structure (SMILES): Oc1c(O)c(Cl)c(-c2c(Cl)ccc(Cl)c2Cl)c(Cl)c1Cl [4,5–136, 4,5-dihydroxy-2,2′,3,3′,6,6′-hexachlorobiphenyl]
- Detection in whole blood [2, 5]: detected

Structure (SMILES): Oc1cc(Cl)c(-c2c(Cl)ccc(Cl)c2Cl)c(Cl)c1Cl [E2-4–136]
- Atropisomeric enrichment in whole blood [4, 6]: enriched

Structure (SMILES): Oc1cc(Cl)c(Cl)c(-c2c(Cl)ccc(Cl)c2Cl)c1Cl [E1-5–136]
- Atropisomeric enrichment in whole blood [4, 6]: enriched

Structure (SMILES): Oc1cc(Cl)c(-c2c(Cl)ccc(Cl)c2Cl)c(Cl)c1Cl [4–136, 2,2′,3,3′,6,6′-hexachlorobiphenyl-4-ol]
- Detection in whole blood [2, 5]: detected

Structure (SMILES): Oc1c(Cl)cc(Cl)c(-c2c(Cl)ccc(Cl)c2Cl)c1Cl [3–150, 2,2′,3′,4,6,6′-Hexachlorobiphenyl-3-ol]
- Detection in whole blood [2, 5]: detected

Structure (SMILES): Clc1ccc(Cl)c(-c2c(Cl)ccc(Cl)c2Cl)c1Cl [E2-(+)-PCB 136]
- Atropisomeric enrichment in whole blood ([4]; all samples, 1 to 48 h, male and female KO and WT mice): enriched

Structure (SMILES): Oc1cc(Cl)c(Cl)c(-c2c(Cl)ccc(Cl)c2Cl)c1Cl [5–136, 2,2′,3,3′,6,6′-hexachlorobiphenyl-5-ol]
- Detection in whole blood [2, 5]: detected
